Activity calls are given as the source filed them. The calls are words filed in the database; no cut-off is given here.
Assays:
[1] = test system: Human immunodeficiency virus 1; assay: Antiviral activity against HIV1 infected in CEM cells after 72 hrs by GFP reporter gene assay; format: functional, organism-based; settings: for IC50: Human immunodeficiency virus 1, CCRF-CEM; for Activity: CCRF-CEM
Outline: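 CEM T cells carrying an HIV-1 LTR-driven GFP plasmid; 5 × 10^5 cells infected 2 h in 100 µl with supernatant of chronically HIV-infected H9 cells (20 ng/mL p24 equivalent) with compounds at 1000, 100, 10, 1 µM; medium then added, 72 h culture; inhibition scored by GFP expression; IC50 = concentration inhibiting 50% infection; zidovudine internal positive control.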

[2] = Selectivity index, ratio of CC50 for human MOLT3 cells to IC50 for HIV1; format: functional, MOLT-3
Outline: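 SI = CC50/IC50. CC50 from MTS formazan colorimetric assay: 1 × 10^4 MOLT-3 cells with or without compounds at 1000 to 1 µM, concentration reducing metabolic activity 50%. IC50 from CEM-GFP HIV-1 infection (2 h exposure with compounds at 1000–1 µM, 72 h culture, GFP read-out).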

[3] = test system: Human T-cell leukemia virus type I; assay: Antiviral activity against HTLV1 infected in PBMC assessed as decrease in viral core protein p19 production; format: functional, organism-based
Outline: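 PBMC co-cultivated with a chronically HTLV-1-infected cell line, with test compounds present; infection measured as production of viral core protein p19.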

[4] = Cytotoxicity against human MOLT3 cells by MTS assay; format: cell-based; settings: MOLT-3 cells
Outline: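 MOLT-3 cells (1 × 10^4) seeded with or without compounds at 1000 to 1 µM. Metabolic activity read colorimetrically as MTS formazan formation. CC50 is the concentration giving 50% inhibition of metabolic activity.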

[5] = test system: Human immunodeficiency virus 1; assay: Ratio of AZT IC50 to compound IC50 for HIV1; format: functional
[6] = Ratio of compound CC50 to AZT CC50 for human MOLT3 cells; format: cell-based; settings: MOLT-3 cells

In the case of CCOC(=O)[C@@]1(n2ccc(N)nc2=O)C[C@H](P(=O)(OCC)OCC)N(C)O1 (racemic), the IC50 [1] is reported as 180 µM, the “Ratio CC50/IC50” value [2] is reported as 7.02 and the Activity [3] is reported as “inactive”. The CC50 [4] was > 1000 µM.

With CCOC(=O)[C@@]1(n2ccc(NC(C)=O)nc2=O)C[C@H](P(=O)(OCC)OCC)N(C)O1 (racemic) the IC50 [1] was > 1000 µM, the Activity [3] was “inactive” and the CC50 [4] was > 1000 µM.

In the case of CCOC(=O)[C@]1(n2cc(C)c(=O)[nH]c2=O)C[C@H](P(=O)(OCC)OCC)N(C)O1 (racemic), the Activity [1] is reported as “inactive” and the Activity [3] is reported as “inactive”.

For Cc1cn([C@H]2C[C@H](N=[N+]=[N-])[C@@H](CO)O2)c(=O)[nH]c1=O [ZIDOVUDINE], the IC50 [1] was 7.7 µM, the “Ratio CC50/IC50” value [2] was 1.57 and the CC50 [4] was 12.1 µM.

With CCOC(=O)[C@]1(n2cc(F)c(=O)[nH]c2=O)C[C@H](P(=O)(OCC)OCC)N(C)O1 (racemic) the Activity [1] was “inactive” and the Activity [3] was “inactive”.

For CCOC(=O)[C@@]1(n2ccc(=O)[nH]c2=O)C[C@H](P(=O)(OCC)OCC)N(C)O1 (racemic), the IC50 [1] was 132 µM, the “Ratio IC50” value [5] was 28 and the “Ratio CC50/IC50” value [2] was 7.57. The Activity [3] was “inactive”, the selectivity ratio [6] was 83 and the CC50 [4] was > 1000 µM.

For CCOC(=O)[C@]1(n2ccc(=O)[nH]c2=O)C[C@H](P(=O)(OCC)OCC)N(C)O1 (relative stereo), the Activity [1] was “inactive” and the Activity [3] was “inactive”.

In the case of CCOC(=O)[C@@]1(n2cc(F)c(=O)[nH]c2=O)C[C@H](P(=O)(OCC)OCC)N(C)O1 (racemic), the IC50 [1] is reported as 220 µM, the “Ratio IC50” value [5] is reported as 28 and the “Ratio CC50/IC50” value [2] is reported as 4.5. The Activity [3] was “inactive”, the selectivity ratio [6] was 83 and the CC50 [4] was > 1000 µM.

With CCOC(=O)[C@@]1(n2cc(C)c(=O)[nH]c2=O)C[C@H](P(=O)(OCC)OCC)N(C)O1 (racemic) the IC50 [1] was > 1000 µM, the Activity [3] was “inactive” and the CC50 [4] was > 1000 µM.

With CCOC(=O)[C@]1(n2ccc(NC(C)=O)nc2=O)C[C@H](P(=O)(OCC)OCC)N(C)O1 (racemic) the Activity [1] was “inactive” and the Activity [3] was “inactive”.

Reference: ChEMBL document CHEMBL2034829, “Truncated phosphonated C-1'-branched N,O-nucleosides: a new class of antiviral agents” (Bioorg Med Chem, 2012)
